Laboratory results as given in ChEMBL document CHEMBL5724801, “EUbOPEN Chemogenomics Library - Multiplex” (2024).
Several values for one entry are separate records, joined by “and”; a condition that tells them apart may be missing. Equal values may be shown once.

Tested on: HEK-293T
Assay: Multiplex assay against HEK293T
Type: toxicity, cell-based
Details: human
In short: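 Per cents of healthy-nucleus cells form the tubulin, mitochondrial-mass and membrane-permeability phenotype values. Live cells were stained at seeding with Hoechst33342, BioTracker Green Microtubule Cytoskeleton Dye, MitoTracker Red and Annexin V Alexa Fluor 680. After compound addition they were imaged on a CQ1 microscope at 37°C and 5% CO2, and CellPathfinder machine-learning gating split them into Hoechst high-intensity objects or normal cells, normal cells into healthy, pyknosed or fragmented nuclei, and pyknosed cells into mitotic or apoptotic.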

[1] = 12 h, 1 µM, compound concentration 1 uM
[2] = 12 h, 10 µM, compound concentration 10 uM
[3] = 24 h, 1 µM, compound concentration 1 uM
[4] = 24 h, 10 µM, compound concentration 10 uM
[5] = 48 h, 1 µM, compound concentration 1 uM
[6] = 48 h, 10 µM, compound concentration 10 uM

COc1ccccc1N1CCN(CCCCNC(=O)c2ccc3ccccc3c2)CC1.Cl
Population Apoptotic (%) [1]: 45% and 36%
Population Fragmented Nuclei (%) [1]: 7% and 6%
Population Healthy Nuclei (%) [1]: 81% and 79%
Population Hoechst High Intensity Objects (%) [1]: 6% and 5%
Population Mitochondria Different-Phenotype (%) [1]: 53% and 76%
Population Mitotic Cells (%) [1]: 54% and 63%
Population Normal (%) [1]: 93% and 94%
Population Tubulin-Different-Phenotype (%) [1]: 41% and 35%
Total Cell Count [1]: 430 and 354
Population Apoptotic (%) [2]: 71% and 70%
Population Fragmented Nuclei (%) [2]: 4% and 7%
Population Healthy Nuclei (%) [2]: 69% and 75%
Population Hoechst High Intensity Objects (%) [2]: 16% and 15%
Population Mitochondria Different-Phenotype (%) [2]: 90% and 93%
Population Mitotic Cells (%) [2]: 28% and 29%
Population Normal (%) [2]: 83% and 84%
Population Tubulin-Different-Phenotype (%) [2]: 75% and 72%
Total Cell Count [2]: 321 and 256
Population Apoptotic (%) [3]: 27% and 36%
Population Fragmented Nuclei (%) [3]: 8% and 7%
Population Healthy Nuclei (%) [3]: 78% and 82%
Population Hoechst High Intensity Objects (%) [3]: 6%
Population Mitochondria Different-Phenotype (%) [3]: 38% and 62%
Population Mitotic Cells (%) [3]: 72% and 63%
Population Normal (%) [3]: 93%
Population Tubulin-Different-Phenotype (%) [3]: 32% and 26%
Total Cell Count [3]: 561 and 444
Population Apoptotic (%) [4]: 56% and 60%
Population Fragmented Nuclei (%) [4]: 7% and 10%
Population Healthy Nuclei (%) [4]: 74% and 69%
Population Hoechst High Intensity Objects (%) [4]: 13% and 17%
Population Mitochondria Different-Phenotype (%) [4]: 96% and 94%
Population Mitotic Cells (%) [4]: 43% and 39%
Population Normal (%) [4]: 86% and 82%
Population Tubulin-Different-Phenotype (%) [4]: 87% and 66%
Total Cell Count [4]: 393 and 276
Population Apoptotic (%) [5]: 20% and 46%
Population Healthy Nuclei (%) [5]: 81% and 78%
Population Hoechst High Intensity Objects (%) [5]: 3% and 5%
Population Mitochondria Different-Phenotype (%) [5]: 34% and 37%
Population Mitotic Cells (%) [5]: 79% and 53%
Population Normal (%) [5]: 96% and 94%
Population Tubulin-Different-Phenotype (%) [5]: 20% and 22%
Total Cell Count [5]: 841 and 635
Population Apoptotic (%) [6]: 60% and 78%
Population Fragmented Nuclei (%) [6]: 8%
Population Healthy Nuclei (%) [6]: 77% and 78%
Population Hoechst High Intensity Objects (%) [6]: 8% and 10%
Population Mitochondria Different-Phenotype (%) [6]: 88% and 92%
Population Mitotic Cells (%) [6]: 40% and 21%
Population Normal (%) [6]: 91% and 89%
Population Tubulin-Different-Phenotype (%) [6]: 73% and 71%
Total Cell Count [6]: 519 and 329

COc1cc2nc(N3CCN(C(=O)COc4c(OC)cccc4C(C)C)CC3)nc(N)c2cc1OC.Cl.Cl
Population Apoptotic (%) [1]: 35% and 46%
Population Fragmented Nuclei (%) [1]: 12% and 8%
Population Healthy Nuclei (%) [1]: 77% and 81%
Population Hoechst High Intensity Objects (%) [1]: 5% and 4%
Population Membrane Permeable-Phenotype (%) [1]: 0%
Population Mitochondria Different-Phenotype (%) [1]: 48% and 58%
Population Mitotic Cells (%) [1]: 64% and 53%
Population Normal (%) [1]: 94% and 95%
Population Pyknosed Nuclei (%) [1]: 9%
Population Tubulin-Different-Phenotype (%) [1]: 23% and 18%
Total Cell Count [1]: 402 and 365
Population Apoptotic (%) [2]: 52% and 57%
Population Fragmented Nuclei (%) [2]: 13% and 14%
Population Healthy Nuclei (%) [2]: 69% and 67%
Population Hoechst High Intensity Objects (%) [2]: 25% and 18%
Population Membrane Permeable-Phenotype (%) [2]: 1% and 3%
Population Mitochondria Different-Phenotype (%) [2]: 74% and 66%
Population Mitotic Cells (%) [2]: 48% and 42%
Population Normal (%) [2]: 74% and 81%
Population Pyknosed Nuclei (%) [2]: 17% and 18%
Population Tubulin-Different-Phenotype (%) [2]: 81% and 66%
Total Cell Count [2]: 386 and 286
Population Apoptotic (%) [3]: 35% and 42%
Population Fragmented Nuclei (%) [3]: 11% and 8%
Population Healthy Nuclei (%) [3]: 77% and 84%
Population Hoechst High Intensity Objects (%) [3]: 5% and 2%
Population Membrane Permeable-Phenotype (%) [3]: 0%
Population Mitochondria Different-Phenotype (%) [3]: 27% and 44%
Population Mitotic Cells (%) [3]: 64% and 57%
Population Normal (%) [3]: 95% and 97%
Population Pyknosed Nuclei (%) [3]: 10% and 7%
Population Tubulin-Different-Phenotype (%) [3]: 19% and 16%
Total Cell Count [3]: 540 and 472
Population Apoptotic (%) [4]: 42% and 51%
Population Fragmented Nuclei (%) [4]: 14% and 13%
Population Healthy Nuclei (%) [4]: 64% and 59%
Population Hoechst High Intensity Objects (%) [4]: 29% and 39%
Population Membrane Permeable-Phenotype (%) [4]: 2%
Population Mitochondria Different-Phenotype (%) [4]: 68% and 72%
Population Mitotic Cells (%) [4]: 57% and 48%
Population Normal (%) [4]: 70% and 60%
Population Pyknosed Nuclei (%) [4]: 21% and 27%
Population Tubulin-Different-Phenotype (%) [4]: 69% and 63%
Total Cell Count [4]: 498 and 286
Population Apoptotic (%) [5]: 28% and 11%
Population Fragmented Nuclei (%) [5]: 16% and 15%
Population Healthy Nuclei (%) [5]: 76% and 78%
Population Hoechst High Intensity Objects (%) [5]: 2% and 3%
Population Membrane Permeable-Phenotype (%) [5]: 1% and 0%
Population Mitochondria Different-Phenotype (%) [5]: 18%
Population Mitotic Cells (%) [5]: 71% and 88%
Population Normal (%) [5]: 97% and 96%
Population Pyknosed Nuclei (%) [5]: 6%
Population Tubulin-Different-Phenotype (%) [5]: 11% and 12%
Total Cell Count [5]: 930 and 737
Population Apoptotic (%) [6]: 31% and 30%
Population Fragmented Nuclei (%) [6]: 18% and 17%
Population Healthy Nuclei (%) [6]: 56% and 59%
Population Hoechst High Intensity Objects (%) [6]: 41% and 46%
Population Membrane Permeable-Phenotype (%) [6]: 3% and 1%
Population Mitochondria Different-Phenotype (%) [6]: 48% and 49%
Population Mitotic Cells (%) [6]: 68% and 69%
Population Normal (%) [6]: 58% and 53%
Population Pyknosed Nuclei (%) [6]: 25% and 23%
Population Tubulin-Different-Phenotype (%) [6]: 56% and 38%
Total Cell Count [6]: 660 and 430

Cc1cccc(F)c1C(=O)Nc1cnc(-c2cc3c(cc2Cl)OC(F)(F)O3)cn1 [ZEGOCRACTIN]
Population Apoptotic (%) [1]: 12.35% and 6.45%
Population Healthy Nuclei (%) [1]: 42.98% and 15.89%
Population Hoechst High Intensity Objects (%) [1]: 0.27% and 0%
Population Membrane Permeable-Phenotype (%) [1]: 0% and 4.17%
Population Mitochondria Different-Phenotype (%) [1]: 33.33% and 20.83%
Population Mitotic Cells (%) [1]: 87.65% and 93.55%
Population Normal (%) [1]: 99.73% and 100%
Population Pyknosed Nuclei (%) [1]: 44.63% and 82.12%
Total Cell Count [1]: 364 and 151
Population Apoptotic (%) [2]: 18.42% and 16.15%
Population Fragmented Nuclei (%) [2]: 2.44% and 4.03%
Population Healthy Nuclei (%) [2]: 23.41% and 8.72%
Population Hoechst High Intensity Objects (%) [2]: 2.38% and 0%
Population Membrane Permeable-Phenotype (%) [2]: 0% and 7.69%
Population Mitochondria Different-Phenotype (%) [2]: 22.92% and 30.77%
Population Mitotic Cells (%) [2]: 81.58% and 83.85%
Population Normal (%) [2]: 97.62% and 100%
Population Pyknosed Nuclei (%) [2]: 74.15% and 87.25%
Population Tubulin-Different-Phenotype (%) [2]: 37.5% and 23.08%
Total Cell Count [2]: 210 and 149
Population Apoptotic (%) [3]: 23.62% and 14.53%
Population Fragmented Nuclei (%) [3]: 12.53% and 3.66%
Population Healthy Nuclei (%) [3]: 61.82% and 25%
Population Hoechst High Intensity Objects (%) [3]: 0.4% and 0%
Population Membrane Permeable-Phenotype (%) [3]: 2.29% and 0%
Population Mitochondria Different-Phenotype (%) [3]: 10.78% and 21.95%
Population Mitotic Cells (%) [3]: 76.38% and 85.47%
Population Normal (%) [3]: 99.6% and 100%
Population Pyknosed Nuclei (%) [3]: 25.66% and 71.34%
Population Tubulin-Different-Phenotype (%) [3]: 10.78% and 17.07%
Population Apoptotic (%) [4]: 34.16% and 33.09%
Population Fragmented Nuclei (%) [4]: 0.76% and 3.75%
Population Hoechst High Intensity Objects (%) [4]: 0.75% and 0%
Population Membrane Permeable-Phenotype (%) [4]: 0%
Population Mitochondria Different-Phenotype (%) [4]: 52.48% and 27.78%
Population Mitotic Cells (%) [4]: 65.84% and 66.91%
Population Normal (%) [4]: 99.25% and 100%
Population Pyknosed Nuclei (%) [4]: 60.98% and 85%
Total Cell Count [4]: 266 and 160
Population Apoptotic (%) [5]: 9.86% and 16.85%
Population Fragmented Nuclei (%) [5]: 5.17% and 0.94%
Population Healthy Nuclei (%) [5]: 80.45% and 57.08%
Population Hoechst High Intensity Objects (%) [5]: 0% and 0.47%
Population Membrane Permeable-Phenotype (%) [5]: 4.53% and 2.48%
Population Mitochondria Different-Phenotype (%) [5]: 22.67% and 22.31%
Population Mitotic Cells (%) [5]: 90.14% and 83.15%
Population Normal (%) [5]: 100% and 99.53%
Population Pyknosed Nuclei (%) [5]: 14.39% and 41.98%
Population Apoptotic (%) [6]: 30.82% and 29%
Population Fragmented Nuclei (%) [6]: 1.98% and 3.11%
Population Healthy Nuclei (%) [6]: 61.88% and 34.78%
Population Hoechst High Intensity Objects (%) [6]: 0.49% and 2.42%
Population Membrane Permeable-Phenotype (%) [6]: 2% and 0%
Population Mitochondria Different-Phenotype (%) [6]: 76.4% and 44.64%
Population Mitotic Cells (%) [6]: 69.18% and 71%
Population Normal (%) [6]: 99.51% and 97.58%
Population Pyknosed Nuclei (%) [6]: 36.14% and 62.11%
Total Cell Count [6]: 406 and 165
